# Screens: PubChem, several laboratories
# KCNQ1 inh – blocks the human KCNQ1 potassium channel | hit rate 1.3% among 310,000 | P51787 | B-score at 10 µM | CHO-K1 KCNQ1, FluxOR thallium flux fluorescence; active compounds read high;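 active = compounds whose thallium flux B-score, printed positive for inhibition, exceeds three library SD while starting fluorescence stays within three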;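 also: channel opened by potassium depolarization with thallium stimulus after 20 min compound exposure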
# PHOSPHO1 block – PHOSPHO1 (human) inhibition | Q8TCT1 | recombinant PHOSPHO1, absorbance phosphatase assay | inhibition, % at 13.3 µM | hit rate 1.1% among 290,000; in the data active = inhibition above about 60%
# Target sequence (Q8TCT1 whole entry, looked up): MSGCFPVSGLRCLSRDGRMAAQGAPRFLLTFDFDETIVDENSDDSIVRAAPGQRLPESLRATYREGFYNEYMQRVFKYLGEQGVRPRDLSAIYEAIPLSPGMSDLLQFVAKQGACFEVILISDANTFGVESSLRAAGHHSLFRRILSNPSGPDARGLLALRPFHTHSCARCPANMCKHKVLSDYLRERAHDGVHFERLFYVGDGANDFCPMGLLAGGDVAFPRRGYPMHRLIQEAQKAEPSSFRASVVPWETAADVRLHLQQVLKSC
# hERG rescue – compounds protecting human hERG from proarrhythmic drug block. CHO-hERG, FluxOR thallium flux, dofetilide IC70 present. AID 1511. Q12809. activation (rescue from dofetilide block), less the hit threshold, % at 10 µM. hit rate 0.51% among 310,000;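 active = activation above the mean of controls blocked by dofetilide plus 5 SD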;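 also: thallium influx through hERG after potassium depolarization seen as dye fluorescence rise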
# KCNQ1 pot – potentiates or activates the human KCNQ1 potassium channel; hit rate 0.35% among 310,000; P51787; CHO-K1 KCNQ1, thallium flux FluxOR fluorescence; active compounds read high; B-score at 10 µM;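 active = fluorescence ratio B-score, a plate-corrected score, at least three library SD, with initial intensity B-score within 5 SD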
#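 Material: CHO-K1 cells stably expressing KCNQ1. Medium: assay buffer for compound exposure, DMSO matched across wells. Reagent: K+/Tl+ depolarizing stimulus. Compound dosing: single-concentration screen. Times: 37 °C overnight plating, 90-min dark dye load, 20-min compound pretreatment. Technique: FluxOR Tl+ flux fluorescence.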
# KCNK3 block – human KCNK3 channel inhibition, primary screen; CHO-KCNK3 thallium flux, FluxOR fluorescence; active compounds read low; B-score at 10 µM; hit rate 0.84% among 340,000;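 active = B-score under library mean minus 4 SD, starting fluorescence ratio at most library mean plus 5 SD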;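 also: more negative B-score means stronger inhibition of thallium flux through KCNK3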
# KCNK9 inh – human KCNK9 channel inhibition; AID 488922; B-score at 10 µM; Q9NPC2; hit rate 1.2% among 310,000; HEK293 KCNK9, FluxOR thallium flux fluorescence; active compounds read low;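 active = ratio B-score over 3 SD below the library mean, with starting fluorescence within 5 SD of its mean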;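 also: negative B-score means less thallium flux so channel inhibition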
# KCNK9 block conf – confirmation of human KCNK9 potassium channel inhibitors; shares compounds with KCNK9 inh; HEK293 KCNK9 cells, FluxOR thallium flux fluorescence; inhibition, % at 10 µM; hit rate 43% among 4,900; AID 492992;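 active = thallium signal inhibited by more than 5 SD of the compound-free buffer control wells, on both duplicate plates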
# Kir2-1 spec – selectivity of KCNK9 modulators against mouse Kir2.1. inhibition, % at 10 µM. hit rate 4% among 4,900. shares compounds with KCNK9 inh. Kir2.1 cells, FluxOR thallium flux fluorescence;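 active = thallium signal drop more than 5 SD beyond the mean of the no-compound control wells, seen in both duplicate plates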;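 also: signal is fluorescence rise after thallium addition divided by baseline fluorescence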
# KCNK9 uninduced – second counter-screen for KCNK9 modulators: effect in non-induced cells. inhibition, % at 10 µM. shares compounds with KCNK9 inh. AID 492997. non-induced KCNK9-HEK293, FluxOR thallium flux. hit rate 40% among 4,900;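 active = thallium signal drop beyond 5 SD of the untreated control mean, on both duplicate plates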
# Hits are given with their value; . = inactive; / = not tested or not shown. Rows were chosen to be rich in hits. Some 4% of all compounds tested hit in one or more screens of this group.
SMILES,KCNQ1 inh,PHOSPHO1 block,hERG rescue,KCNQ1 pot,KCNK3 block,KCNK9 inh,KCNK9 block conf,Kir2-1 spec,KCNK9 uninduced
CCN(Cc1ccc2c(c1)OCO2)C(=O)CSc1nc(C)nc2sc(C)c(C)c12,/,/,/,/,.,/,/,/,/
Cc1ccc(OCCn2c3ccccc3n3nc(C)c(=O)nc23)cc1,.,.,.,.,.,.,/,/,/
Clc1cccc(Cl)c1CSc1nnc(/C=C/c2ccccc2)o1,.,66,.,.,.,.,.,.,29%
O=S(=O)(Nc1nc2ccccc2nc1Cl)c1ccccc1C(F)(F)F,.,.,.,.,.,.,/,/,/
O=C(C1CCCN(S(=O)(=O)c2cccc3cccnc23)C1)N1CCc2ccccc21 (stereo unspecified),.,.,.,.,.,.,.,.,.
OCC1(Cc2cccc(C(F)(F)F)c2)CCN(Cc2cc(F)cc(F)c2)CC1,.,.,.,.,.,.,.,.,.
CC(/C=C/c1ccc2c(c1)OCO2)=N/NC(=O)c1cccnc1,.,.,.,.,.,.,/,/,/
O=C(c1cn(-c2ccccc2)nc1-c1cccc([N+](=O)[O-])c1)N1CCCCC1,.,.,.,.,.,.,/,/,/
COc1ccc(-n2ncc3c(=O)n(CC(C)=O)cnc32)cc1,.,/,.,.,.,.,/,/,/
COC(=O)c1ccc(CSc2nc3c(c(=O)n2-c2ccc(Br)cc2)SCC3)o1,.,.,.,.,.,.,/,/,/
O=C(Nc1ccc2oc(=O)c(C(=O)O)cc2c1)Oc1ccccc1,/,/,/,/,.,/,/,/,/
COc1ccccc1CN1CCN(Cc2nc(Cc3ccccc3)no2)CC1,.,.,.,.,.,.,.,.,.
Cc1ccc(NS(=O)(=O)c2cc(C(=O)NCCSc3ccc(C)cc3)ccc2C)cc1,.,.,.,.,.,.,.,.,.
CC1CCN(Cc2c(C(=O)N/N=C/c3ccc(OC(C)C)cc3)nnn2-c2nonc2N)CC1,.,.,.,.,.,.,.,.,.
CC(c1ccncn1)N(C)Cc1nc(Cc2ccccc2F)no1 (stereo unspecified),.,.,.,.,.,.,/,/,/
COc1cccc(CN2CCN(C(=O)c3cc(-c4ccccn4)nc4ccc(Cl)cc34)CC2)c1,.,.,.,.,.,.,.,.,.
CC1CC(C)CN(S(=O)(=O)N2CCCC(C(=O)NCCc3ccc(Cl)cc3)C2)C1 (stereo unspecified),.,.,.,.,.,.,/,/,/
O=[N+]([O-])c1ccc(Cl)cc1CNc1ccc(F)c(F)c1,.,.,.,.,.,-8.5,33%,.,27%
COc1cccc(CN2CCN(Cc3cccc(Oc4ccccc4)c3)CC2)c1OC,.,.,.,.,.,.,.,.,.
Cc1cc(C)c(C)c(S(=O)(=O)NCC(=O)NCC2CCCCC2)c1C,.,.,.,.,.,-12.3,33.5%,.,26.5%
O=C(NCC1CC1)c1ccc(Nc2nc3ccc(Br)cc3[nH]2)cc1,.,.,.,.,.,.,/,/,/
CCOc1ccccc1NC(=O)CSc1nnc(-c2ccccc2Cl)n1Cc1ccco1,.,.,.,.,.,-10,53%,.,36%
CC(=O)N1c2ccc3ccccc3c2C(C)CC12CCCCC2 (stereo unspecified),.,.,.,.,.,-12,68%,.,48%
Cc1cccc(C)c1NC(=O)CN(C)CC(=O)Nc1cc(Cl)ccc1C#N,.,.,.,.,.,.,/,/,/
CCN(CC)c1ccc(/C=c2\sc3nnc(-c4ccccc4Cl)n3c2=O)cc1,7,.,9.3,.,.,-11.2,43.5%,.,.
COc1ccc(OC)c(NC(=O)CSc2sc3c(O)cc(=O)[nH]c3c2C#N)c1,.,.,.,.,.,.,/,/,/
CC(C)NC(=O)c1cnc(N2CCN(c3ccccn3)CC2)c2ccccc12,.,.,.,.,.,.,/,/,/
CCCc1nc(SCC(=O)N2c3ccccc3CC2C)c2c(C)c(C)sc2n1 (stereo unspecified),.,.,.,.,.,.,.,.,.
